Assay [1] addresses T1, ATP-citrate synthase (Homo sapiens, UniProt P53396).
T1 sequence (P53396 whole entry): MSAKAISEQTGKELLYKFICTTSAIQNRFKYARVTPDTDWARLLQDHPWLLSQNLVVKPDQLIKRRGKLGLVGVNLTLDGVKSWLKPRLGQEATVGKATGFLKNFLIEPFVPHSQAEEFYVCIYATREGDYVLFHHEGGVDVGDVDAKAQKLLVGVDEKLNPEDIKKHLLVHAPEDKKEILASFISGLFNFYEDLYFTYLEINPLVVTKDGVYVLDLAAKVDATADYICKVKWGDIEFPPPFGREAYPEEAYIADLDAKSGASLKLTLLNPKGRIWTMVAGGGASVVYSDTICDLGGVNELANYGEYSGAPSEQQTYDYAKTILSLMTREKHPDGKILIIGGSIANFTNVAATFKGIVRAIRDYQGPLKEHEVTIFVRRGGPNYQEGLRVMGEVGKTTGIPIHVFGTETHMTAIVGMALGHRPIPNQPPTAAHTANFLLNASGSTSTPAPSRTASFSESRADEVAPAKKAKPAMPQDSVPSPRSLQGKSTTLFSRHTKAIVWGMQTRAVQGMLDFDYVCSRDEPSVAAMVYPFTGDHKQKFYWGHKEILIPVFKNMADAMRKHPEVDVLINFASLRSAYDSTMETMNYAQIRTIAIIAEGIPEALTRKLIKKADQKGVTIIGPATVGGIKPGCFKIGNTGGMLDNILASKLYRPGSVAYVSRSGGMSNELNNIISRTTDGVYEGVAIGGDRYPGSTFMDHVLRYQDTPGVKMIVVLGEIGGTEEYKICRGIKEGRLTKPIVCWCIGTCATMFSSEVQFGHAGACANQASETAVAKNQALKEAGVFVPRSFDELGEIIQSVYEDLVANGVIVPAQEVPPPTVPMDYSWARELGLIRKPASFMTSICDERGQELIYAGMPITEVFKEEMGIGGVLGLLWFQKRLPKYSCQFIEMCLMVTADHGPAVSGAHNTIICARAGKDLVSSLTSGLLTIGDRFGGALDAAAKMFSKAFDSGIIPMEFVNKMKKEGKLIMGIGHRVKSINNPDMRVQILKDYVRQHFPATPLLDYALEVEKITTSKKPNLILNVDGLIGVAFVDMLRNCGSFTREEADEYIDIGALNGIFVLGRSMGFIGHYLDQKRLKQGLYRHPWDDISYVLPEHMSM
The assay can be described thus: Inhibition of ATP citrate lyase (unknown origin) using sodium citrate as substrate after 60 mins by ADP-Glo luminescence assay. In short, it runs like this: (§1)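 ADP-Glo reagent then added for 45 min at room temperature, and ADP formed was read by luminescence. Dose-response run in duplicate over 0.03–30 µM in 3.3-fold serial dilutions.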

For assay [2], the system named is A549. The assay can be described thus: Antiproliferative activity against human A549 cells at 5 uM after 24 hrs by WST1 assay relative to control. The note with it: A549, 24 h. The class given is functional. In short, it runs like this: (§2)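 A549 cells seeded at 5 × 10⁴/well in Ham's F-12 with 10% FBS, with or without compound, cultured 24 h at 37 °C in 5% CO₂. Single-concentration screen at 5 µM; dose-escalation at 1, 5, 10 µM. WST-1 reagent added, 1 h incubation, absorbance at 450 nm. ACL shRNA/siRNA knockdown served as positive control.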
On the technique in general: Tetrazolium assays rely on reduction of a dye to a coloured formazan, in cell work by metabolically active cells.

The test system of assay [3] is A549. The assay can be described thus: Antiproliferative activity against human A549 cells after 24 hrs by WST1 assay. The class given is functional, cell-based. The procedure, abridged:
as §2

Assay [4] has as its target T2, ATP-citrate synthase (Homo sapiens) (UniProt P53396).
T2 sequence (whole entry): T1 sequence (P53396 whole entry)
The assay can be described thus: Inhibition of ATP citrate lyase (unknown origin) at 10 uM using sodium citrate as substrate after 60 mins by ADP-Glo luminescence assay relative to control. In short, it runs like this: as §1
Background: In ADP-Glo the light output rises with the ADP produced.

In assay [5] the test system is A549. The assay can be described thus: Inhibition of cancer stemness in human A549 cells under 3D culture condition assessed as reduction in spheroid size at 25 uM by Hoechst 33342/Sytox green staining-based confocal microscopic method. In kind it is functional, cell-based. In short, it runs like this: (§3)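 Cells seeded at 2000 per well onto 1.5% agarose-coated wells and grown 2 days at 37 °C, 5% CO₂ to form spheroids before treatment. Staining used Hoechst 33342 for all nuclei plus Sytox Green for dead cells, each at 1:10,000 final. Confocal imaging measured spheroid inner area and Sytox Green integrated density (IntDen), with IntDen/Area as the index.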

The test system of assay [6] is A549. The assay can be described thus: Inhibition of cancer stemness in human A549 cells under 3D culture condition assessed as induction of apoptosis in spheroid at 25 uM by Hoechst 33342/Sytox green staining-based confocal microscopic method. In kind it is functional, cell-based. The procedure, abridged:
as §3

Assay [7] has as its system HMLE. The assay can be described thus: Inhibition of cancer stemness in snail expressing HMLE cells under 3D culture condition assessed as reduction in spheroid size at 25 uM by Hoechst 33342/Sytox green staining-based confocal microscopic method. The note with it: Homo sapiens. The class given is functional, cell-based. In short, it runs like this:
as §3

The test system of assay [8] is HMLE. The assay can be described thus: Inhibition of cancer stemness in snail expressing HMLE cells under 3D culture condition assessed as induction of apoptosis in spheroid at 25 uM by Hoechst 33342/Sytox green staining-based confocal microscopic method. In kind it is functional, cell-based. Particulars: Homo sapiens. In short, it runs like this: as §3
The subject of assay [9] is A549. The assay can be described thus: Antiproliferative activity against human A549 cells at 10 uM after 24 hrs by WST1 assay relative to control. In kind it is functional. Particulars: A549, 24 h. The procedure, abridged: as §2
For assay [10], the system named is A549. The assay can be described thus: Inhibition of cancer stemness in human A549 cells under 3D culture condition assessed as reduction in spheroid size by Hoechst 33342/Sytox green staining-based confocal microscopic method. The class given is functional, cell-based. The procedure, abridged: as §3
Assay [11] concerns A549. The assay can be described thus: Inhibition of cancer stemness in human A549 cells under 3D culture condition assessed as induction of apoptosis in spheroid by Hoechst 33342/Sytox green staining-based confocal microscopic method. In kind it is functional, cell-based. In short, it runs like this:
as §3

Assay [12] concerns HMLE. The assay can be described thus: Inhibition of cancer stemness in snail expressing HMLE cells under 3D culture condition assessed as reduction in spheroid size by Hoechst 33342/Sytox green staining-based confocal microscopic method. Particulars: Homo sapiens. The class given is functional, cell-based. In short, it runs like this:
as §3

Assay [13] deals with HMLE. The assay can be described thus: Inhibition of cancer stemness in snail expressing HMLE cells under 3D culture condition assessed as induction of apoptosis in spheroid by Hoechst 33342/Sytox green staining-based confocal microscopic method. Particulars: Homo sapiens. In kind it is functional, cell-based. In short, it runs like this: as §3
Assay [14] addresses T2, ATP-citrate synthase (Homo sapiens). The assay can be described thus: Inhibition of ATP citrate lyase (unknown origin) at 3.3 uM using sodium citrate as substrate after 60 mins by ADP-Glo luminescence assay relative to control. The procedure, abridged: as §1

Structures are written as SMILES. Activity calls are given as the source filed them. The rule behind the calls is not given here.

The values below come from ChEMBL document CHEMBL4000187, “Design and synthesis of emodin derivatives as novel inhibitors of ATP-citrate lyase” (Eur J Med Chem, 2017).

Usually IC50 stands for the concentration needed to halve the response being measured. Higher therefore signals a need for much substance. Usually inhibition stands for the relative decrease from the control value, in per cent.

Consider `Cc1cc(O)c2c(c1)C(=O)c1cc(O)c(-c3cnn(C)c3)c(O)c1C2=O`, for which the midpoint of inhibition in assay [1], the IC50, lay at 13.3 µM. In assay [2], this molecule registered an inhibition at 5 µM of 40 to 80%. Also, in assay [3], the inhibition entry was “Dose-dependent effect”.

In the case of `COc1cc(OC)cc(-c2c(O)cc3c(c2O)C(=O)c2c(O)cc(C)cc2C3=O)c1`, the inhibition in [4] was found to be 0%.

Consider `Cc1cc(O)c2c(c1)C(=O)c1cc(O)c(I)c(O)c1C2=O`, for which the IC50 in assay [1] was 7.5 µM.

`COc1ccc(-c2ccccc2)cc1NS(=O)(=O)c1cc(Cl)cc(Cl)c1O`: the inhibition result in assay [5], in [6], in assay [7] and in assay [8] was “Active” each time.

Turning to `Cc1cc(O)c2c(c1)C(=O)c1cc(O)c(CN3CCCCC3)c(O)c1C2=O`, the inhibition in assay [4] amounted to 6%.

In assay [1], `Cc1cc(O)c2c(c1)C(=O)c1cc(O)c(-c3cccnc3)c(O)c1C2=O` showed an IC50 of 21.1 µM.

The molecule `Cc1cccc(-c2c(O)cc3c(c2O)C(=O)c2c(O)cc(C)cc2C3=O)c1` returned an IC50 in [1] of 30 µM.

Regarding `COc1cc2c(c(OC)c1Cl)C(=O)c1c(OC)cc(C)cc1C2=O`, in [4], the inhibition came out at 0%.

The molecule `Cc1cc(O)c2c(c1)C(=O)c1cc(O)c(CN(C)c3ccccc3)c(O)c1C2=O` registered an inhibition in assay [4] of 6%.

In assay [1], `COc1ccc(-c2c(O)cc3c(c2O)C(=O)c2c(O)cc(C)cc2C3=O)cc1` displayed an IC50 of 18.8 µM.

In [1], `Cc1cc(O)c2c(c1)C(=O)c1c(c(O)c(-c3cccnc3)c(O)c1-c1cccnc1)C2=O` had an IC50 of 23.5 µM.

For the molecule `Cc1cc(O)c2c(c1)Cc1cc(O)cc(O)c1C2=O`, the inhibition in [4] amounted to 0%.

Molecule `Cc1cc(O)c2c(c1)C(=O)c1cc(O)c(-c3ccncc3)c(O)c1C2=O` displayed an inhibition in assay [4] of 0%.

For the molecule `Cc1cc(O)c2c(c1)C(=O)c1cc3c(c(O)c1C2=O)CN(c1ccc2ocnc2c1)CO3`, in assay [1], it took 29.7 µM to reach half-maximal inhibition (IC50).

In assay [1], `COc1cccc(-c2c(O)cc3c(c2O)C(=O)c2c(O)cc(C)cc2C3=O)c1` gave an IC50 of 21.2 µM.

In assay [1], `Cc1cc(O)c2c(c1)Cc1c(Cl)c(O)cc(O)c1C2=O` returned an IC50 of 3.8 µM. In [2], this molecule yielded an inhibition at 5 µM of 40 to 80%.

In [1], `Cc1cc(O)c2c(c1)C(=O)c1cc3c(c(O)c1C2=O)CN(c1ccccc1)CO3` came in with an IC50 of 25.8 µM.

`Cc1cc(O)c2c(c1)C(=O)c1cc(O)cc(O)c1C2=O` displayed an inhibition in [4] of 0%.

In turn, `Cc1cc(O)c2c(c1)C(=O)c1c(Cl)c(O)cc(O)c1C2=O` registered an IC50 in [1] of 9.6 µM. For the same molecule, in [2], the inhibition at 5 µM lay within 40 to 80%.

In [4], `Cc1cc(O)c2c(c1)C(=O)c1cc(O)c(CN3CCOCC3)c(O)c1C2=O` registered an inhibition of 10%.

Molecule `Cc1cc(O)c2c(c1)C(=O)c1cc(O)c(-c3ccccc3)c(O)c1C2=O` came in with an inhibition in [4] of 8%.

In turn, `Cc1cc(O)c2c(c1)C(=O)c1cc(O)c(Cl)c(O)c1C2=O` yielded an IC50 in [1] of 12.6 µM. The molecule also returned an inhibition at 5 µM in [2] of 40 to 80%.

For the molecule `Cc1cc(O)c2c(c1)C(=O)c1c(Br)c(O)c(Br)c(O)c1C2=O`, the inhibition in assay [4] was greater than 99%; in assay [3] it was “Dose-dependent effect”; in assay [10], “Dose-dependent effect”; in assay [11] it was “Dose-dependent effect”; in assay [12], “Dose-dependent effect”; in assay [13], “Dose-dependent effect”. This molecule also yielded an inhibition in assay [14] greater than 99%. Half-maximal inhibition in [1] (IC50) was put at 2.9 µM. Also, in [2], the inhibition at 5 µM was in the range of 40 to 80%. At 10 µM the inhibition in assay [9] was 100%.

Turning to `Cc1ccc(-c2c(O)cc3c(c2O)C(=O)c2c(O)cc(C)cc2C3=O)cc1`, in [4], the inhibition worked out at 0%.
